According to publication PMC11561146 (Communications Biology, 2024):
Entries after “also recorded” stand apart in the source; their conditions may differ.

Key:
[1] = Detection of ART activated species; type: biochemical; details: heme: ART or derivative 1:1.20, 30 min, reducing conditions
Outline: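 Heme under reducing conditions was reacted with test compound for 30 min, with no protein. Mixtures were run on a C4 column at 1 mL/min using a 0.05% TFA water/acetonitrile gradient (A/B 63/37 to 52/48 over 15 min, then 15 min hold), with Soret detection at 410 nm. Free heme and AAS peaks were integrated, and AAS was given as a percentage of heme by AUC; mean ± SD, three independent experiments.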

[2] = system: heme-TrK13-C580Y complex; experiment: Detection of AAS by UV-visible spectrophotometry; type: biochemical, Plasmodium falciparum; details: 200 µM ART, 30 min
Outline: (§1)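 Purified recombinant protein (10 µM) is incubated for 1 h at room temperature with or without equimolar dithionite-reduced heme (or Zn-PPIX). It is then desalted on a G-25 spin column to remove unbound heme. The >5 kDa eluate is incubated with 200 µM ART or DOA for 30 min. Spectra are scanned at 250–700 nm for the Soret peak, with no-heme and no-ART controls.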

[3] = target: heme-BSA complex (Bos taurus, UniProt P02769); experiment: Detection of AAS by UV-visible spectrophotometry; type: biochemical; details: ART, 30 min
Sequence of heme-BSA complex (P02769 25-607, one chain of several): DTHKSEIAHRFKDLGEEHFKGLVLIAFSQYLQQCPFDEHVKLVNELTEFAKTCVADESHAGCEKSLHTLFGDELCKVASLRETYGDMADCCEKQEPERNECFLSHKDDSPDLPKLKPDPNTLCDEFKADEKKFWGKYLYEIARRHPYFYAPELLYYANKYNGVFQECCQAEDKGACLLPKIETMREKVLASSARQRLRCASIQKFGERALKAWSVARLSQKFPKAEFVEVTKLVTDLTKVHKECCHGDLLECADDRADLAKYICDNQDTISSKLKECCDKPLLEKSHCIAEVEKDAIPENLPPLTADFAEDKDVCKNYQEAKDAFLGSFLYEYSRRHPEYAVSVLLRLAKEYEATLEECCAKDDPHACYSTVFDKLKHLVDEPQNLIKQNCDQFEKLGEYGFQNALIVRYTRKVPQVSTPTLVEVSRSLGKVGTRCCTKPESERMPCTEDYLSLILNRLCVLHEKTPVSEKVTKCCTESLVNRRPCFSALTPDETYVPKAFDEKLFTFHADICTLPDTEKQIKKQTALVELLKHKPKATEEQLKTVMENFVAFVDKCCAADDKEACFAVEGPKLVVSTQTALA
Outline: as §1

[4] = system: heme bound to TrK13-R539T; experiment: Detection of AAS by HPLC, protein-bound heme after G-25 desalting; type: biochemical, Plasmodium falciparum; details: heme-TrK13 mixture desalted (G-25) before ART addition
Outline: (§2)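 Recombinant TrK13 protein (10 µM) was incubated with 60 µM reduced heme for 30 min at 37°C. Unbound heme was removed on a G-25 desalting column, then 72 µM test compound was added for another 30 min. Products were separated on a C4 column at 1 mL/min with 0.05% TFA water/acetonitrile (A/B 63/37 to 52/48 over 15 min, then 15 min hold). Detection was at 410 nm. AAS was expressed as a percentage of heme peak area (AUC); mean ± SD, three independent experiments.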

[5] = system: heme bound to TrK13-WT; experiment: as above; type: biochemical, Plasmodium falciparum; details: heme-TrK13 mixture desalted (G-25) before ART addition
Outline: as §2

[6] = target: T1, TrK13-WT (Plasmodium falciparum, UniProt Q8IDQ2); experiment: UV-visible spectrophotometry of heme binding
T1 sequence (Q8IDQ2 189-726): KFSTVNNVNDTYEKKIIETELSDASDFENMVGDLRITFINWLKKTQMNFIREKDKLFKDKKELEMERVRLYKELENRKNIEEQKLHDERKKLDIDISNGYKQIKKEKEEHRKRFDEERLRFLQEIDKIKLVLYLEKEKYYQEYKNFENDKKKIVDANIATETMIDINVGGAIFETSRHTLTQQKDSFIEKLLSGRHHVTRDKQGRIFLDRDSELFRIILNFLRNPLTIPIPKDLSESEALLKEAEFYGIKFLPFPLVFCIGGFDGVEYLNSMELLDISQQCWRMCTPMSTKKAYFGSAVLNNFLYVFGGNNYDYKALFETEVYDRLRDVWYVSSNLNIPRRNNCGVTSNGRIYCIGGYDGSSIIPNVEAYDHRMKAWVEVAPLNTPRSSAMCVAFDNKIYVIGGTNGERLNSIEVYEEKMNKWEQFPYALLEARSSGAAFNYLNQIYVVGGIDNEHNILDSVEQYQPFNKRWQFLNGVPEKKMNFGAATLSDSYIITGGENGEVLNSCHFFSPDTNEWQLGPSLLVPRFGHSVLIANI

[7] = system: heme-TrK13-R539T complex; experiment: Detection of AAS by UV-visible spectrophotometry; type: biochemical, Plasmodium falciparum; details: 200 µM ART, 30 min
Outline: as §1

[8] = system: heme-bound TrK13-WT; experiment: Detection of AAS by UV-visible spectrophotometry; type: biochemical, Plasmodium falciparum; details: for increase in the intensity of the 380 nm peak vs heme-bound protein without ART: 200 µM ART or DOA, 30 min, after G-25 desalting
[9] = system: heme-PfHRP2 complex; experiment: Detection of AAS by UV-visible spectrophotometry; type: biochemical, Plasmodium falciparum; details: ART, 30 min
[10] = system: heme-bound TrK13-A578S; experiment: Detection of AAS by UV-visible spectrophotometry; type: biochemical, Plasmodium falciparum; details: 200 µM ART, 30 min
Outline: as §1

[11] = system: TrK13-QNG (E688Q-E691N-H697G); experiment: Ferene S colorimetric assay of iron binding; design: species or system Plasmodium falciparum; details: Ferene S assay with FAS
[12] = system: recombinant TrK13-WT protein; experiment: UV-visible spectrophotometry of TrK13-WT with metal salts; type: binding, Plasmodium falciparum; details: TrK13-WT 5 μM, metal salt 500 μM (100-times molar excess)
[13] = system: recombinant TrK13-WT protein; experiment: Ferene S colorimetric assay of iron binding; design: species or system Plasmodium falciparum; details: TrK13-WT 5 μM, 30-times molar excess (150 μM) FAS, G-25 desalted
[14] = target: T1, TrK13-WT; type: binding; details: TrK13-WT 10 µM, 10-fold molar excess of competitor
Outline: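 TrK13-WT (10 µM) was preincubated for 1 h at RT with 100 µM reduced heme or a heme analog. Hemin-agarose beads (50% v/v suspension) were then added for 1 h at RT, rotating, in MOPS pH 7.4. Beads were washed five times with MOPS. Bound protein was eluted in Laemmli buffer and resolved by SDS-PAGE with Coomassie staining. Band pixel intensity was expressed relative to the no-competitor band, set as 100%.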

[15] = target: T2, TrK13-R539T (Plasmodium falciparum, UniProt Q8IDQ2, R539T); experiment: Tryptophan fluorescence quenching by heme; type: binding
T2 sequence (Q8IDQ2 189-726 R539T): T1 sequence (Q8IDQ2 189-726)

[16] = target: T3, TrK13-A578S (Plasmodium falciparum, UniProt Q8IDQ2, A578S); experiment: Tryptophan fluorescence quenching by heme; type: binding
T3 sequence (Q8IDQ2 189-726 A578S): T1 sequence (Q8IDQ2 189-726)

[17] = target: T1, TrK13-WT; experiment: Tryptophan fluorescence quenching by heme; type: binding
[18] = target: T4, TrK13-C580Y (Plasmodium falciparum, UniProt Q8IDQ2, C580Y); experiment: Tryptophan fluorescence quenching by heme; type: binding
T4 sequence (Q8IDQ2 189-726 C580Y): T1 sequence (Q8IDQ2 189-726)

[19] = protein 10 µM, heme 0–5 µM, excitation 295 nm
[20] = tryptophan fluorescence quenching

C[C@@H]1CC[C@H]2[C@@H](C)C(=O)O[C@@H]3O[C@@]4(C)CC[C@@H]1[C@]32OO4 [ART, artemisinin]
AAS peaks in the HPLC chromatogram at 410 nm [1]: additional peaks | increase in peak intensity at 380 nm [2]: barely detectable increase | AAS formation (peak absorbance at 380 nm) [3]: no AAS formation | Percentage of AAS versus heme (area under the curve) [4]: ~ 30% | Percentage of AAS versus heme (area under the curve) [5]: ~ 50% | changes in the spectral profile of TrK13-WT at 250–700 nm (direct interaction) ([6]; TrK13-WT 10 µM with excess (200 µM) ART, no heme): no visible changes | increase in peak intensity at 380 nm [7]: barely detectable increase | increase in the intensity of the 380 nm peak vs heme-bound protein without ART [8]: ~ 42% | increment in the 380 nm absorbance peak after addition of ART ([8]; Fe^3+ hemin not pre-reduced to Fe^2+ heme): No increment | AAS formation (peak absorbance at 380 nm) [9]: no AAS formation | increase in peak intensity at 380 nm [10]: ~ 176%

O=S(=O)([O-])[O-].O=S(=O)([O-])[O-].[Fe+2].[NH4+].[NH4+] [FAS, ferrous ammonium sulfate]
reduction in absorbance at 595 nm in TrK13-QNG compared to TrK13-WT [11]: ~ 33% | increase in the absorbance of TrK13-WT at 280 nm relative to TrK13-WT alone (no salts) [12]: 5.82 times | increase in the absorbance at 595 nm in the eluate vs FAS alone or TrK13-WT alone controls [13]: Approximately 10 fold

C[C@@H]1CC[C@H]2[C@@H](C)C(=O)O[C@@H]3O[C@@]4(C)CC[C@@H]1[C@]32O4 [DOA, deoxyartemisinin]
increase in the intensity of the 380 nm peak vs heme-bound protein without ART [8]: no increase; also recorded: no hyperchromic shift

C[C@H]1[C@@H](O)O[C@@H]2O[C@@]3(C)CC[C@H]4[C@H](C)CC[C@@H]1[C@@]24OO3 [DHA, dihydroartemisinin]
AAS peaks in the HPLC chromatogram at 410 nm [1]: additional peaks

O=S(=O)([O-])[O-].O=S(=O)([O-])[O-].[Fe+3].[NH4+] [FES, ferric ammonium sulfate]
increase in the absorbance of TrK13-WT at 280 nm relative to TrK13-WT alone (no salts) [12]: 12.84 times

C=CC1=C(C)c2cc3[n-]c(cc4[n-]c(cc5nc(cc1n2)C(C)=C5C=C)c(C)c4CCC(=O)O)c(CCC(=O)O)c3C.[Zn+2] [Zn-PPIX]
inhibition of TrK13-WT binding to hemin-agarose beads [14]: ~ 65% | increase in absorbance at 380 nm on ART addition, Zn-PPIX instead of heme ([8]; TrK13-WT with Zn-PPIX, then ART): no increase

C=CC1=C(C)c2cc3[nH]c(cc4nc(cc5[nH]c(cc1n2)c(C)c5CCC(=O)O)C(CCC(=O)O)=C4C)c(C)c3C=C [PPIX, protoporphyrin IX]
inhibition of TrK13-WT binding to hemin-agarose beads [14]: ~ 50%

C=CC1=C(C)c2cc3[nH]c(cc4nc(cc5[nH]c(cc1n2)c(C)c5C=C)C(C)=C4CCC(=O)O)c(CCC(=O)O)c3C.[Fe+3] [heme, ferrous protoporphyrin IX]
Stern-Volmer quenching constant (KSV) [15, 19]: 1.17 µM⁻¹ | Association constant (Ka) [15, 20]: 7.86E + 07 M^-1 | Stern-Volmer quenching constant (KSV) [16, 19]: 0.66 µM⁻¹ | Association constant (Ka) [16, 20]: 2.88E + 11 M^-1 | Kd ([6]; read-out: Kd (double reciprocal plot of 1/ΔA versus 1/[heme]), TrK13-WT 10 µM titrated with heme 0-26 µM, G25 desalted): 0.03622 ± 0.0001 µM | Stern-Volmer quenching constant (KSV) [17, 19]: 0.59 µM⁻¹ | Association constant (Ka) [17, 20]: 1.35E + 11 M^-1 | Stern-Volmer quenching constant (KSV) [18, 19]: 1.75 µM⁻¹ | Association constant (Ka) [18, 20]: 1.47E + 07 M^-1
